Test results as given in ChEMBL document CHEMBL3611989, “Discovery and characterization of aryl isonitriles as a new class of compounds versus methicillin- and vancomycin-resistant Staphylococcus aureus” (Eur J Med Chem, 2015).
In brackets after ≈: the same amount, converted by molar mass.

Experiments:
[1] = test system: Staphylococcus aureus; experiment: Antimicrobial activity against methicillin-sensitive Staphylococcus aureus NRS72 assessed as reduction in bacterial growth incubated for 18 to 20 hrs at 37 degC by broth microdilution method; type: functional
How it was run: (§1)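 Modified CLSI broth microdilution. Bacterial suspension of about 1 × 10^5 CFU/mL in tryptic soy broth. Each agent was added in triplicate to the first row and serially diluted down the plate. Plates were incubated at 37 °C for 18-20 h. MIC was read as the lowest concentration with no visible growth.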

[2] = test system: Staphylococcus aureus; experiment: Antimicrobial activity against methicillin-resistant Staphylococcus aureus NRS119 assessed as reduction in bacterial growth incubated for 18 to 20 hrs at 37 degC by broth microdilution method; type: functional; how it was run: as §1
[3] = test system: Staphylococcus aureus; experiment: Antimicrobial activity against methicillin-resistant Staphylococcus aureus USA200 assessed as reduction in bacterial growth incubated for 18 to 20 hrs at 37 degC by broth microdilution method; type: functional; how it was run: as §1
[4] = test system: Staphylococcus aureus; experiment: Antimicrobial activity against vancomycin-resistant Staphylococcus aureus VRS2 assessed as reduction in bacterial growth incubated for 18 to 20 hrs at 37 degC by broth microdilution method; type: functional; how it was run: as §1
[5] = test system: Staphylococcus aureus; experiment: Antimicrobial activity against methicillin-resistant Staphylococcus aureus USA100 assessed as reduction in bacterial growth incubated for 18 to 20 hrs at 37 degC by broth microdilution method; type: functional; how it was run: as §1
[6] = test system: Staphylococcus aureus; experiment: Antimicrobial activity against vancomycin-intermediate-resistant Staphylococcus aureus NRS1 assessed as reduction in bacterial growth incubated for 18 to 20 hrs at 37 degC by broth microdilution method; type: functional; how it was run: as §1
[7] = test system: Staphylococcus aureus; experiment: Antimicrobial activity against methicillin-resistant Staphylococcus aureus USA700 assessed as reduction in bacterial growth incubated for 18 to 20 hrs at 37 degC by broth microdilution method; type: functional; how it was run: as §1
[8] = test system: Staphylococcus aureus; experiment: Antimicrobial activity against methicillin-resistant Staphylococcus aureus USA500 assessed as reduction in bacterial growth incubated for 18 to 20 hrs at 37 degC by broth microdilution method; type: functional; how it was run: as §1
[9] = test system: Staphylococcus aureus; experiment: Antimicrobial activity against methicillin-resistant Staphylococcus aureus USA300 assessed as reduction in bacterial growth incubated for 18 to 20 hrs at 37 degC by broth microdilution method; type: functional; how it was run: as §1
[10] = test system: J774; experiment: Cytotoxicity against mouse J774 cells assessed as reduction in cell viability at 64 uM incubated for 2 hrs by MTS assay; type: cell-based; details: j774, 2 h
How it was run: (§2)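 Murine J774 macrophages grown in DMEM with 10% FBS at 37 °C, 5% CO2. Compounds were tested in triplicate at 16, 32, 64 and 128 μM for 2 h, with DMSO-matched vehicle controls. MTS reagent was then added and absorbance read at OD490. Viability is given as percent of DMSO-treated cells (mean of triplicate ± standard deviation), compared by paired t-test (P < 0.05).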

[11] = test system: J774; type: cell-based; details: mouse, j774, 2 h, 128 µM
[12] = test system: J774; experiment: Cytotoxicity against mouse J774 cells assessed as reduction in cell viability at 32 uM incubated for 2 hrs by MTS assay; type: cell-based; details: j774, 2 h; how it was run: as §2

Row | SMILES | MIC [1] | MIC [2] | MIC [3] | MIC [4] | MIC [5] | MIC [6] | MIC [7] | MIC [8] | MIC [9] | Activity [10] | Activity [11] | Activity [12]
1 | [C-]#[N+]c1ccccc1/C=C(\C)c1ccccc1 | 8 µM (≈ 1.75 µg/mL) | > 128 µM | 64 µM (≈ 14 µg/mL) | > 128 µM | 8 µM (≈ 1.75 µg/mL) | 4 µM (≈ 0.877 µg/mL) | 16 µM (≈ 3.51 µg/mL) | > 128 µM | > 128 µM | – | – | –
2 | [C-]#[N+]c1ccccc1/C=C(\CC)c1ccc(F)cc1 | 8 µM (≈ 2.01 µg/mL) | 64 µM (≈ 16.1 µg/mL) | 16 µM (≈ 4.02 µg/mL) | 32 µM (≈ 8.04 µg/mL) | 16 µM (≈ 4.02 µg/mL) | 8 µM (≈ 2.01 µg/mL) | 8 µM (≈ 2.01 µg/mL) | 16 µM (≈ 4.02 µg/mL) | 32 µM (≈ 8.04 µg/mL) | – | – | –
3 | [C-]#[N+]c1ccccc1/C=C/c1ccc(CCCC)cc1 | > 128 µM | > 128 µM | > 128 µM | > 128 µM | – | – | – | > 128 µM | > 128 µM | – | – | –
4 | [C-]#[N+]c1ccccc1/C=C(\CCCC)c1ccccc1 | 32 µM (≈ 8.36 µg/mL) | > 128 µM | 32 µM (≈ 8.36 µg/mL) | 64 µM (≈ 16.7 µg/mL) | 32 µM (≈ 8.36 µg/mL) | 16 µM (≈ 4.18 µg/mL) | 16 µM (≈ 4.18 µg/mL) | 32 µM (≈ 8.36 µg/mL) | > 128 µM | – | – | –
5 | [C-]#[N+]c1ccccc1CP(=O)(OCC)OCC | > 128 µM | > 128 µM | 128 µM (≈ 32.4 µg/mL) | > 128 µM | > 128 µM | 128 µM (≈ 32.4 µg/mL) | > 128 µM | > 128 µM | > 128 µM | – | – | –
6 | [C-]#[N+]c1ccc(/C=C/c2cccnc2)cc1 | 16 µM (≈ 3.3 µg/mL) | 64 µM (≈ 13.2 µg/mL) | 32 µM (≈ 6.6 µg/mL) | 8 µM (≈ 1.65 µg/mL) | 16 µM (≈ 3.3 µg/mL) | 32 µM (≈ 6.6 µg/mL) | 16 µM (≈ 3.3 µg/mL) | 32 µM (≈ 6.6 µg/mL) | – | Non-toxic | Toxic | Non-toxic
7 | [C-]#[N+]c1ccccc1C=C(c1ccccc1)c1ccccc1 | 8 µM (≈ 2.25 µg/mL) | 16 µM (≈ 4.5 µg/mL) | 8 µM (≈ 2.25 µg/mL) | 16 µM (≈ 4.5 µg/mL) | 8 µM (≈ 2.25 µg/mL) | 4 µM (≈ 1.13 µg/mL) | 4 µM (≈ 1.13 µg/mL) | 8 µM (≈ 2.25 µg/mL) | 16 µM (≈ 4.5 µg/mL) | – | – | –
8 | [C-]#[N+]c1ccc(C)cc1-c1ccc(C(F)(F)F)cc1 | > 128 µM | > 128 µM | > 128 µM | > 128 µM | > 128 µM | > 128 µM | > 128 µM | > 128 µM | > 128 µM | – | – | –
9 | [C-]#[N+]c1cccc(/C=C/c2cccnc2)c1 | 64 µM (≈ 13.2 µg/mL) | 64 µM (≈ 13.2 µg/mL) | 64 µM (≈ 13.2 µg/mL) | 64 µM (≈ 13.2 µg/mL) | 32 µM (≈ 6.6 µg/mL) | 64 µM (≈ 13.2 µg/mL) | 64 µM (≈ 13.2 µg/mL) | 64 µM (≈ 13.2 µg/mL) | 32 µM (≈ 6.6 µg/mL) | – | – | –
10 | [C-]#[N+]c1ccccc1C=C1CCCCC1 | 8 µM (≈ 1.58 µg/mL) | > 128 µM | 64 µM (≈ 12.6 µg/mL) | > 128 µM | 16 µM (≈ 3.16 µg/mL) | 4 µM (≈ 0.789 µg/mL) | 16 µM (≈ 3.16 µg/mL) | > 128 µM | > 128 µM | – | – | –
11 | [C-]#[N+]c1ccccc1/C=C/c1ccncc1 | 64 µM (≈ 13.2 µg/mL) | 64 µM (≈ 13.2 µg/mL) | 32 µM (≈ 6.6 µg/mL) | 64 µM (≈ 13.2 µg/mL) | 32 µM (≈ 6.6 µg/mL) | 64 µM (≈ 13.2 µg/mL) | 32 µM (≈ 6.6 µg/mL) | 32 µM (≈ 6.6 µg/mL) | 32 µM (≈ 6.6 µg/mL) | – | – | –
12 | [C-]#[N+]c1ccc(/C=C/c2ccccn2)cc1 | 64 µM (≈ 13.2 µg/mL) | 128 µM (≈ 26.4 µg/mL) | 128 µM (≈ 26.4 µg/mL) | 64 µM (≈ 13.2 µg/mL) | 128 µM (≈ 26.4 µg/mL) | 64 µM (≈ 13.2 µg/mL) | 128 µM (≈ 26.4 µg/mL) | 64 µM (≈ 13.2 µg/mL) | 32 µM (≈ 6.6 µg/mL) | – | – | –
13 | [C-]#[N+]c1ccccc1CCc1ccccc1 | 64 µM (≈ 13.3 µg/mL) | 2 µM (≈ 0.415 µg/mL) | 16 µM (≈ 3.32 µg/mL) | 64 µM (≈ 13.3 µg/mL) | 4 µM (≈ 0.829 µg/mL) | 2 µM (≈ 0.415 µg/mL) | 32 µM (≈ 6.63 µg/mL) | 128 µM (≈ 26.5 µg/mL) | 4 µM (≈ 0.829 µg/mL) | – | – | –
14 | [C-]#[N+]c1ccccc1/C=C(\CC)c1ccc(C(F)(F)F)cc1 | 8 µM (≈ 2.41 µg/mL) | 64 µM (≈ 19.3 µg/mL) | – | 16 µM (≈ 4.82 µg/mL) | – | 8 µM (≈ 2.41 µg/mL) | – | – | 32 µM (≈ 9.64 µg/mL) | – | – | –
15 | [C-]#[N+]c1ccccc1-c1ccccc1 | > 128 µM | > 128 µM | 16 µM (≈ 2.87 µg/mL) | > 128 µM | 16 µM (≈ 2.87 µg/mL) | 8 µM (≈ 1.43 µg/mL) | 16 µM (≈ 2.87 µg/mL) | > 128 µM | > 128 µM | – | – | –
